Results from BindingDB's records for doi:10.1021/ml500113s (Rti International, 2014).

Target: Sodium-dependent serotonin transporter (Rattus norvegicus, UniProt P31652)
Assay: Inhibition of SERT-mediated serotonin uptake in rat synaptosomes
Procedure, shortened: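 Synaptosomes prepared from rat brain homogenate. Each compound was run in both the release assay and the uptake-inhibition assay to classify it as a releasing substrate or an uptake inhibitor. Dose-response curves were then completed only for the assigned activity. Values are means ± SD from N = 3 experiments, each performed in triplicate.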

Sodium-dependent serotonin transporter, sequence (P31652 whole entry): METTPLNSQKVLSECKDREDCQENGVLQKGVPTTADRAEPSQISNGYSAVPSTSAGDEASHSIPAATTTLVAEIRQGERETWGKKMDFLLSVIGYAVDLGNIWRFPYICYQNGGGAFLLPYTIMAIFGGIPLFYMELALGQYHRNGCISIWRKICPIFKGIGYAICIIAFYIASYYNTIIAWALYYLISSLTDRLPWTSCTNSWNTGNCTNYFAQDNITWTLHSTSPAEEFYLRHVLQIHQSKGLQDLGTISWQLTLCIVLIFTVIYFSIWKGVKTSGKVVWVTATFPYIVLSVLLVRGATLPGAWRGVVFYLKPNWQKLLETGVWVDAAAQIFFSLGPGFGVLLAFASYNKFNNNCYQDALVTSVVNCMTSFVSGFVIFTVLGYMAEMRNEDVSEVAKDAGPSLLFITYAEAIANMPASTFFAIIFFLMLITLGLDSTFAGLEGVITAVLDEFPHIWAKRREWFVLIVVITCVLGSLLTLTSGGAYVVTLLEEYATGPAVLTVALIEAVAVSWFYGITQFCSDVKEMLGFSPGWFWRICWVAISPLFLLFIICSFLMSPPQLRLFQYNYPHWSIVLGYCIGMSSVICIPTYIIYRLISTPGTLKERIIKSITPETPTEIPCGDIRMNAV

CC(NC1CC1)C(=O)c1cccc(Cl)c1 (stereo unspecified) [2-(N-Cyclopropylamino)-3-chloropropiophenone]
IC50: 3.18 µM
